The source of these data is ChEMBL document CHEMBL4219066, “Identification and Mitigation of Reactive Metabolites of 2-Aminoimidazole-Containing Microsomal Prostaglandin E Synthase-1 Inhibitors Terminated Due to Clinical Drug-Induced Liver Injury” (J Med Chem, 2018).

Data set [1] can be described thus: In vivo drug level in human plasma treated with LY3023703 by HPLC-MS analysis. The format is ADME, organism-based.
The nature of data set [2]: Drug level in rat hepatocytes treated with LY3023703 at 2 uM after 4 hrs by LC-MS/MS analysis. The format is ADME, cell-based, Hepatocyte.
Data set [3] is described as follows: Drug level in Beagle dog plasma treated with LY3023703 at 300 to 600 mg/kg, po measured after 2 hrs post dose by LC/MS analysis. It is filed as ADME, organism-based, Canis lupus familiaris. The settings on record: in vivo.
Data set [4] can be described thus: Drug level in dog hepatocytes treated with LY3023703 at 2 uM after 4 hrs by LC-MS/MS analysis. It is filed as ADME, cell-based, Canis lupus familiaris, Hepatocyte.
Data set [5] in a line: Drug level in human hepatocytes treated with LY3023703 at 2 uM after 4 hrs by LC-MS/MS analysis. It is filed as ADME, cell-based, Hepatocyte.
A short description of data set [6]: In vivo drug level in human urine treated with LY3023703 by HPLC-MS analysis. It is filed as ADME, organism-based.
Data set [7] can be described thus: Drug level in rat hepatocytes treated with 2-Chloro-N-(4-methyl-1H-imidazol-2-yl)-5-(pivalamidomethyl)benzamide at 2 uM after 4 hrs by LC-MS/MS analysis. It is filed as ADME, cell-based, Hepatocyte.
Data set [8] is described as follows: Drug level in human hepatocytes treated with 2-Chloro-N-(4-methyl-1H-imidazol-2-yl)-5-(pivalamidomethyl)benzamide at 2 uM after 4 hrs by LC-MS/MS analysis. It is filed as ADME, cell-based, Hepatocyte.
Data set [9] is described as follows: Drug level in rat hepatocytes treated with 2-(2-Chloro-5-(pivalamidomethyl)benzamido)-N-phenyl-1Himidazole-4-carboxamide at 2 uM after 4 hrs by LC-MS/MS analysis. The format is ADME, cell-based, Hepatocyte.
A short description of data set [10]: Drug level in human hepatocytes treated with 2-(2-Chloro-5-(pivalamidomethyl)benzamido)-N-phenyl-1Himidazole-4-carboxamide at 2 uM after 4 hrs by LC-MS/MS analysis. The format is ADME, cell-based, Hepatocyte.
Data set [11] in a line: Drug level in dog hepatocytes treated with 2-(Difluoromethyl)-N-(4-methyl-5-(4-(trifluoromethyl)-phenyl)-1H-imidazol-2-yl)-5-(pivalamidomethyl)nicotinamide at 2 uM after 4 hrs by LC-MS/MS analysis. The format is ADME, cell-based, Canis lupus familiaris, Hepatocyte.
The nature of data set [12]: Drug level in rat hepatocytes treated with 2 -Chloro-N-(4,5-dimethyl-1H-imidazol-2-yl)-5-(pivalamidomethyl)benzamide at 2 uM after 4 hrs by LC-MS/MS analysis. The format is ADME, cell-based, Hepatocyte.
A short description of data set [13]: Drug level in human hepatocytes treated with 2 -Chloro-N-(4,5-dimethyl-1H-imidazol-2-yl)-5-(pivalamidomethyl)benzamide at 2 uM after 4 hrs by LC-MS/MS analysis. The format is ADME, cell-based, Hepatocyte.
Data set [14] is described as follows: In vivo drug level in human urine treated with LY3031207 by HPLC-MS analysis. The format is ADME, organism-based.
Data set [15] can be described thus: In vivo drug level in human plasma treated with LY3031207 by HPLC-MS analysis. The format is ADME, organism-based.
The nature of data set [16]: Drug level in dog hepatocytes treated with LY3031207 at 2 uM after 4 hrs by LC-MS/MS analysis. The format is ADME, cell-based, Canis lupus familiaris, Hepatocyte.
Data set [17] can be described thus: Drug level in human hepatocytes treated with LY3031207 at 2 uM after 4 hrs by LC-MS/MS analysis. The format is ADME, cell-based, Hepatocyte.
Data set [18] can be described thus: Drug level in rat hepatocytes treated with LY3031207 at 2 uM after 4 hrs by LC-MS/MS analysis. The format is ADME, cell-based, Hepatocyte.
Data set [19] is described as follows: Drug level in human hepatocytes treated with 2-(Difluoromethyl)-N-(4-methyl-5-(4-(trifluoromethyl)-phenyl)-1H-imidazol-2-yl)-5-(pivalamidomethyl)nicotinamide at 2 uM after 4 hrs by LC-MS/MS analysis. It is filed as ADME, cell-based, Hepatocyte.
The nature of data set [20]: Drug level in rat hepatocytes treated with 2-(Difluoromethyl)-N-(4-methyl-5-(4-(trifluoromethyl)-phenyl)-1H-imidazol-2-yl)-5-(pivalamidomethyl)nicotinamide at 2 uM after 4 hrs by LC-MS/MS analysis. The format is ADME, cell-based, Hepatocyte.
The nature of data set [21]: Drug level in human liver microsomes treated with 2-Chloro-N-(4-methyl-1H-imidazol-2-yl)-5-(pivalamidomethyl)benzamide at 2 uM after 0.5 hrs in presence of 1:1 ratio of unlabeled GSH and [glycine 13C2,15N]-labelled GSH by HPLC-MS analysis. It is filed as ADME, microsome. In a few lines:
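Glutathione-trapping incubation in human liver microsomes fortified with GSH to capture reactive intermediates. Metabolites and GSH adducts were identified by MS.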

A short description of data set [22]: Drug metabolism in rat hepatocytes assessed as 2-(2-chloro-5-(pivalamidomethyl)benzamido)-1H-imidazole-4-carboxylic acid formation at 2 uM after 4 hrs by LC-MS/MS analysis. It is filed as ADME, cell-based, Hepatocyte.
Data set [23] in a line: Drug metabolism in human hepatocytes assessed as 2-(2-chloro-5-(pivalamidomethyl)benzamido)-1H-imidazole-4-carboxylic acid formation at 2 uM after 4 hrs by LC-MS/MS analysis. The format is ADME, cell-based, Hepatocyte.

As for `C=C(C)C(=O)NCc1cnc(C(F)F)c(C(=O)Nc2nc(C)c(-c3ccc(C(F)(F)F)cc3)[nH]2)c1`, the Drug metabolism result in data set [1] and in data set [2] was “Metabolite_Detected” throughout.
Consider `Cc1nc(NC(=O)c2cc(CNC(=O)C(C)(C)O)cnc2C(F)F)[nH]c1-c1ccc(C(F)(F)F)cc1`, for which the Drug metabolism result in data set [3], in data set [1], in data set [2], in data set [4], in data set [5] and in [6] was “Metabolite_Detected” in each case.
Take `Cc1c[nH]c(NC(=O)c2cc(CNC(=O)C(C)(C)CO)ccc2Cl)n1`: the Drug metabolism entry in data set [7] and in data set [8] was “Metabolite_Detected” each time.
For the compound `Cc1nc(NC(=O)c2cc(CN)cnc2C(F)F)[nH]c1-c1ccc(C(F)(F)F)cc1`, in [6], the Drug metabolism result is on record as “Metabolite_Detected”.
On to `CC(C)(CO)C(=O)NCc1ccc(Cl)c(C(=O)Nc2nc(C(=O)Nc3ccccc3)c[nH]2)c1`, for which the Drug metabolism entry in data set [9] and in data set [10] was “Metabolite_Detected” in each case.
As for `CC(C)(C)C(=O)NCc1cnc(C(F)F)c(C(=O)Nc2nc(CO)c(-c3ccc(C(F)(F)F)cc3)[nH]2)c1`, in data set [11], the Drug metabolism entry was “Metabolite_Detected”.
As for `Cc1[nH]c(NC(=O)c2cc(CNC(=O)C(C)(C)C)ccc2Cl)nc1CO`, the Drug metabolism result in data set [12] and in [13] was “Metabolite_Detected” each time.
For `CC(C)(C)C(=O)NCc1ccc(Cl)c(C(=O)NC(=N)N)c1`, the Drug metabolism result in [7], in data set [12], in data set [8], in [14], in data set [15] and in data set [13] was “Metabolite_Detected” throughout.
`Cc1nc(N[C@@H]2O[C@H](C(=O)O)[C@@H](O)[C@H](O)[C@H]2O)[nH]c1-c1ccc(C(F)(F)F)cc1`: in data set [3], the Drug metabolism entry is “Metabolite_Detected”.
Turning to `CC(C)(C)C(=O)NCc1ccc(Cl)c(C(=O)NC2=NC(O)C(O)N2)c1` (configuration not stated), the Drug metabolism entry in data set [16], in data set [14], in data set [17] and in data set [18] was “Metabolite_Detected” in each case.
As to `CC(C)(CO)C(=O)NCc1ccc(Cl)c(C(=O)Nc2ncc[nH]2)c1`, the Drug metabolism result in data set [16], in [14], in data set [15], in data set [17] and in [18] was “Metabolite_Detected” throughout.
Turning to `Cc1nc(N)[nH]c1-c1ccc(C(F)(F)F)cc1`, the Drug metabolism entry in data set [3], in data set [2] and in data set [5] was “Metabolite_Detected” each time.
Turning to `Cc1nc(NC(=O)c2cc(CNC(=O)C(C)CO)cnc2C(F)F)[nH]c1-c1ccc(C(F)(F)F)cc1` (configuration not stated), the Drug metabolism entry in data set [3], in data set [1], in data set [2], in data set [5] and in [6] was “Metabolite_Detected” in each case.
For `CC(C)(C)C(=O)NCc1ccc(Cl)c(C(=O)O)c1`, the Drug metabolism entry in [9] and in data set [10] was “Metabolite_Detected” throughout.
In the case of `CC(C)C(=O)NCc1cnc(C(F)F)c(C(=O)NC(=N)N)c1`, the Drug metabolism entry in [2], in [4], in [5] and in data set [6] was “Metabolite_Detected” in each case.
Consider `Cc1nc(NC(=O)c2cc(CNC(=O)C(C)(C)CO)cnc2C(F)F)[nH]c1-c1ccc(C(F)(F)F)cc1`, for which the Drug metabolism entry in data set [19], in [20] and in data set [11] was “Metabolite_Detected” throughout.
With `CC(C)(C)C(=O)NCc1ccc(Cl)c(C(=O)Nc2nc(CSC[C@H](NC(=O)CC[C@H](N)C(=O)O)C(=O)NCC(=O)O)c[nH]2)c1`, the Drug metabolism result in data set [21] is reported as “Metabolite_Detected”.
On the same count and under the same terms, the result for `CC(C)(C)C(=O)NCc1ccc(Cl)c(C(=O)Nc2nc(CSC[C@H](N)C(=O)NCC(=O)O)c[nH]2)c1` reads “Metabolite_Detected”.
On to `CC(C)(C)C(=O)NCc1ccc(Cl)c(C(=O)Nc2nc(O)c[nH]2)c1`, for which the Drug metabolism entry in data set [16], in data set [14], in data set [15], in data set [17] and in [18] was “Metabolite_Detected” throughout.
In the case of `Cc1nc(NC(=O)c2cc(CNC(=O)C(C)(C)CO)ccc2Cl)[nH]c1C`, the Drug metabolism entry in data set [12] and in [13] was “Metabolite_Detected” each time.
As for `CC(C)(C)C(=O)NCc1ccc(Cl)c(C(=O)Nc2nc(CO)c[nH]2)c1`, the Drug metabolism entry in [22], in data set [7], in data set [8] and in data set [23] was “Metabolite_Detected” each time.
Consider `CC(=O)Nc1nc(C)c(-c2ccc(C(F)(F)F)cc2)[nH]1`, for which the Drug metabolism result in [3] is reported as “Metabolite_Detected”.
Turning to `CC(C)(C)C(=O)NCc1cnc(C(F)F)c(C(=O)NC(=N)N)c1`, the Drug metabolism entry in [19], in data set [20] and in data set [11] was “Metabolite_Detected” in each case.
For `CC(C)(CO)C(=O)NCc1ccc(Cl)c(C(=O)NC(=N)N)c1`, the Drug metabolism result in data set [14] is “Metabolite_Detected”.
